Published values collected from several papers.
Target: Dual specificity protein kinase CLK1 (CLK1, Homo sapiens, UniProt P49759)
Technique: competition with immobilised ligand

The remaining binding of `CN(CCCC(F)(F)F)c1nccc(-c2cnn3ncccc23)n1` is reported as 43% (binding; 1 µM).
The remaining binding of `COc1cc(-c2cn(C3CCc4ccccc4N(CC(F)(F)F)C3=O)nn2)ccc1-n1ccc(C)n1` (centres unmarked) is reported as 87% (cell-free assay; 1 µM).
The remaining binding of `CCN1CCN(Cc2ccc(C(=O)Nc3ccc(C)c(Oc4ccc5c(c4)CC(=O)N5)c3)cc2C(F)(F)F)CC1` is reported as 100% (binding; 1 µM).
With `COc1ncc2cc3ccccc3nc2c1C#N` the remaining binding was 98% (cell-free assay; 5 µM).
`FC(F)(F)Oc1cccc(-c2cnc3ccc(-c4ccncc4)nn23)c1` has a remaining binding of 0.7% (cell-free assay; 5 µM).
With `CS(=O)(=O)N1CCCC(NC(=O)[C@H](CCC2CCCCC2)NC(=O)c2ccc(CNc3ncnc4c3nnn4-c3ccccc3)cc2)C1` (some centres unmarked) the remaining binding was 87% (cell-free assay; 0.1 µM).
The remaining binding of `O=C(NCCCN1CCOCC1)c1ccc(Nc2nccc(-c3cc4ccccc4s3)n2)cc1` is reported as 12% (binding; 1 µM).
With `Nc1ncc2c(n1)-c1c([nH]c3ccc(C#CC4CC4)cc13)CCCC2` the remaining binding was 100% (binding; 1 µM).
For `C[C@H](c1ccnc(Nc2nc3ccc(-c4cc(N(C)C)ncn4)cc3[nH]2)c1)N1CCN(C(=O)CC(F)(F)F)CC1`, the remaining binding was 90% (cell-free assay; 0.1 µM).
For `COc1cnc(Nc2cccc(S(N)(=O)=O)c2)nc1N1CCN(c2ccccc2)CC1`, the remaining binding was 96% (binding; 1 µM).
For `O=C(c1ccc(Nc2ncc(Cl)c(-c3ccc(Cl)s3)n2)cc1)N1CCC(N2CCCC2)CC1`, the remaining binding was 3.9% (binding; 1 µM).
`O=C(Nc1c[nH]nc1C(=O)NC1CCNCC1)c1cc(F)cc(F)c1` has a remaining binding of 100% (binding; 1 µM).
`O=C(c1ccc(Nc2nccc(-c3cc4ccccc4s3)n2)cc1)N1CCC(N2CCCC2)CC1` has a remaining binding of 13% (binding; 1 µM).
`Cc1c(C(=O)O)cc(-c2ccc(C3CCNCC3)cc2)c2ccc(-c3ccc(C(F)(F)F)cc3)cc12` gave a remaining binding of 100% (binding; 1 µM).
